According to ChEMBL document CHEMBL4765399, “Design, synthesis, and biological evaluation of 5-((8-methoxy-2-methylquinolin-4-yl)amino)-1H-indole-2-carbohydrazide derivatives as novel Nur77 modulators” (Eur J Med Chem, 2020):
Calls of active or inactive are those of the source. The rule behind the calls is not given here.

Assays:
[1] = biological target: Nuclear receptor subfamily 4immunitygroup A member 1 (Homo sapiens, UniProt P22736); assay: Binding affinity to Nur77 ligand binding domain (unknown origin) assessed as dissociation constant by surface plasmon resonance analysis
Sequence of Nuclear receptor subfamily 4immunitygroup A member 1 (P22736 whole entry, the tested form may be a part): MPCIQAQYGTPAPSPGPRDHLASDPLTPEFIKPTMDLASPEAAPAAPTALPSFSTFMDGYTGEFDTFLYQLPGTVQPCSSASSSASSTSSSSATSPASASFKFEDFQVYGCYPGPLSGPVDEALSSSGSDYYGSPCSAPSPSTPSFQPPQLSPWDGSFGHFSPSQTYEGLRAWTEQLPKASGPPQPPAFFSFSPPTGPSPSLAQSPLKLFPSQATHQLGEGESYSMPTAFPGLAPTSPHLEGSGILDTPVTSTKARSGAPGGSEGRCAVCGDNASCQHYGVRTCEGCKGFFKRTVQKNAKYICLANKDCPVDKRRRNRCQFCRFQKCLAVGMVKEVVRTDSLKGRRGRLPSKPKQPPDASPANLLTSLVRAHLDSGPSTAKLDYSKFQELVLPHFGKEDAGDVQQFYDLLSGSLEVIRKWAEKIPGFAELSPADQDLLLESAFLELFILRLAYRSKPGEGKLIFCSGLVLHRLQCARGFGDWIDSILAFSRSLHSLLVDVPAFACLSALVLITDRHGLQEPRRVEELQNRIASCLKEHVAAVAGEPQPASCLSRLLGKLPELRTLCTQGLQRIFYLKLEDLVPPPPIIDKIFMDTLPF
Summary of the method: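 SPR with Nur77-LBD, analyte injected at a series of concentrations; KD (equilibrium dissociation constant) and association/dissociation kinetics derived from the sensorgrams.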

QGY-7703 [2] = assay: Inhibition of colony formation in human QGY-7703 cells at 2 uM incubated for 24 hrs measured after cell culturing for 15 days in normal medium by crystal violet staining based assay; format: functional; settings: time 16.0 day
Summary of the method: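 500 HepG2, QGY-7703 or SMMC-7721 cells per well allowed to attach 24 h, exposed to DMSO or 2.0 µM for 24 h, then grown 15 days in plain medium. Colonies fixed 30 min in 4% paraformaldehyde, stained 15 min with 0.1% crystal violet, photographed and counted.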

HepG2 [3] = assay: Induction of morphological changes in human HepG2 cells assessed as cell shrinkage at 1 to 2 uM incubated for 6 to 12 hrs by phase contrast microscopic analysis; format: functional, cell-based; settings: dose 1-2 µM, time 6-12 hrs
Summary of the method: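 HepG2 cells given graded concentrations; morphology monitored at set time points by phase-contrast optical microscopy.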

HepG2 [4] = assay: Disruption of mitochondrial membrane potential in human HepG2 cells assessed as red fluorescence intensity at 2 uM incubated for 12 hrs by JC-1 staining based flow cytometry (reference value: 23598 units); format: functional
HepG2 [5] = assay: Induction of autophagy in human HepG2 cells assessed as increase in LC3-II expression measured after 12 hrs by Western blot analysis; format: functional, cell-based; settings: dose 0.5-2 µM
Summary of the method: (§1)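 HepG2, QGY-7703 and SMMC-7721 treated with graded concentrations for 12 h. Lysed in RIPA with inhibitors; 40-80 µg protein separated by SDS-PAGE, blotted to nitrocellulose, blocked 1 h in 5% milk, primary antibodies overnight (LC3, Beclin1, Bip, CHOP, TRB3), HRP secondaries, chemiluminescence.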

SMMC-7721 [6] = assay: Induction of autophagy in human SMMC-7721 cells assessed as increase in LC3-II expression measured after 12 hrs by Western blot analysis; format: functional, cell-based; settings: dose 0.5-2 µM; summary of the method: as §1
SMMC-7721 [7] = assay: Induction of autophagy in human SMMC-7721 cells assessed as increase in Beclin 1 expression measured at 12 hrs by Western blot analysis; format: functional, cell-based; settings: dose 0.5-2 µM; summary of the method: as §1
SMMC-7721 [8] = assay: Induction of endoplasmic reticulum stress in human SMMC-7721 cells assessed as increase in bip protein expression incubated for 12 hrs by Western blot analysis; format: functional, cell-based; settings: dose 0.5-2 µM; summary of the method: as §1
QGY-7703 [9] = assay: Induction of endoplasmic reticulum stress in human QGY-7703 cells assessed as increase in CHOP protein expression incubated for 12 hrs by Western blot analysis; format: functional, cell-based; settings: dose 0.5-2 µM; summary of the method: as §1
SMMC-7721 [10] = assay: Induction of endoplasmic reticulum stress in human SMMC-7721 cells assessed as increase in CHOP protein expression incubated for 12 hrs by Western blot analysis; format: functional, cell-based; settings: dose 0.5-2 µM; summary of the method: as §1
SMMC-7721 [11] = assay: Induction of endoplasmic reticulum stress in human SMMC-7721 cells assessed as increase in TRB3 protein expression incubated for 12 hrs by Western blot analysis; format: functional, cell-based; settings: dose 0.5-2 µM; summary of the method: as §1
HepG2 [12] = assay: Induction of endoplasmic reticulum stress in Nur77 […] human HepG2 cells assessed as bip protein expression at 2 uM incubated for 6 to 12 hrs by Western blot analysis; format: functional, cell-based; settings: time 6-12 hrs
Summary of the method: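 HepG2 and shNur77 HepG2 exposed to DMSO or 2.0 µM for 6 and 12 h; lysates immunoblotted for TRB3, Bip, CHOP and Nur77 (SDS-PAGE, nitrocellulose, overnight primary antibodies, HRP secondary, chemiluminescence).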

HepG2 [13] = assay: Induction of apoptosis in human HepG2 cells assessed as cleaved PARP expression at 2 uM pretreated with autophagy inhibitor, 3-methyladenine for 2 hrs followed by incubation with compound for 12 hrs by Western blot analysis; format: functional, cell-based
Summary of the method: (§2)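 HepG2 cells grown to confluence were pretreated 2 h with 2 mM 3-MA (autophagy inhibitor) or 2 mM 4-PBA (ER stress inhibitor), then exposed to compound for 12 h. Proteins (40–80 µg, RIPA lysate) were resolved by SDS-PAGE and blotted for PARP, cleaved caspase-3/-9, Bcl-2 and Bax, with chemiluminescent detection.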

HepG2 [14] = assay: Induction of apoptosis in human HepG2 cells assessed as cleaved caspase-3 expression at 2 uM pretreated with autophagy inhibitor, 3-methyladenine for 2 hrs followed by incubation with compound for 12 hrs by Western blot analysis; format: functional, cell-based; summary of the method: as §2
HepG2 [15] = assay: Induction of autophagy in human HepG2 cells assessed as LC3-II expression at 2 uM pretreated with ER stress inhibitor, 4-PBA for 2 hrs followed by incubation with compound for 12 hrs by Western blot analysis; format: functional, cell-based
Summary of the method: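 HepG2 grown to confluence, pretreated 2 h with 2 mM 4-PBA, then exposed to test compound for a further 12 h; Western blot for PARP, cleaved caspase-3/-9, Bcl-2, Bax, Bip, EIF2a, TRB3 and LC3.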

HepG2 [16] = assay: Induction of apoptosis in human HepG2 cells assessed as cleaved PARP expression at 2 uM pretreated with ER stress inhibitor, 4-PBA for 2 hrs followed by incubation with compound for 12 hrs by Western blot analysis; format: functional, cell-based; summary of the method: as §2
HepG2 [17] = assay: Induction of apoptosis in human HepG2 cells assessed as cleaved caspase-3 expression at 2 uM pretreated with ER stress inhibitor, 4-PBA for 2 hrs followed by incubation with compound for 12 hrs by Western blot analysis; format: functional, cell-based; summary of the method: as §2
HepG2 [18] = assay: Induction of apoptosis in human HepG2 cells assessed as Bax/Bcl-2 ratio at 2 uM pretreated with ER stress inhibitor, 4-PBA for 2 hrs followed by incubation with compound for 12 hrs by Western blot analysis; format: functional, cell-based
HepG2 [19] = assay: Antitumor activity against human HepG2 cells xenografted in BALB/c mouse assessed as induction of ER stress by measuring increase in bip level in tumor tissue at 10 to 20 mg/kg/day, ip administered for 15 days by immunohistochemical analysis; format: functional, organism-based; settings: dose 10-20 mg/kg/day, time 15.0 day
Summary of the method: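 HepG2 cells (5×10^6) injected subcutaneously into flanks of 4-week-old male Balb/c nude mice. At about 100 mm³, 15 mice were randomized to vehicle, 10 or 20 mg/kg i.p. once daily for 15 days. Tumors were then excised for immunostaining of paraffin sections (5 μm) or for western blot.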

HepG2 [20] = assay: Induction of apoptosis in human HepG2 cells assessed as live cells at 1 uM incubated for 12 hrs by Annexin V-FITC/PI staining based flow cytometry (reference value: 94%); format: functional
HepG2 [21] = assay: Induction of apoptosis in human HepG2 cells assessed as late apoptotic cells at 1 uM incubated for 12 hrs by Annexin V-FITC/PI staining based flow cytometry (reference value: 1.1%); format: functional
HepG2 [22] = assay: Induction of apoptosis in human HepG2 cells assessed as necrotic cells at 2 uM incubated for 12 hrs by Annexin V-FITC/PI staining based flow cytometry (reference value: 0.068 to 0.23%); format: functional
HepG2 [23] = assay: Disruption of mitochondrial membrane potential in human HepG2 cells transfected with shNur77 assessed as green fluorescence intensity at 2 uM incubated for 12 hrs by JC-1 staining based flow cytometry (reference value: 44890 units); format: functional
HepG2 [24] = assay: Disruption of mitochondrial membrane potential in human HepG2 cells transfected with shNur77 assessed as red fluorescence intensity at 2 uM incubated for 12 hrs by JC-1 staining based flow cytometry (reference value: 21319 units); format: functional

COc1cccc2c(Nc3ccc4[nH]c(C(=O)N/N=C/c5ccc(SC)cc5)cc4c3)cc(C)nc12
Kd [1]: 3.58 µM
Activity ([1]; filed as modulator): Dose-dependent effect
inhibition (QGY-7703 [2]): Active
Activity (HepG2 [3]): Active
Activity (HepG2 [4]): 10298 U
Activity (HepG2 [5]): Dose-dependent effect
Activity (SMMC-7721 [6]): Dose-dependent effect
Activity (SMMC-7721 [7]): Dose-dependent effect
Activity (SMMC-7721 [8]): Dose-dependent effect
Activity (QGY-7703 [9]): Dose-dependent effect
Activity (SMMC-7721 [10]): Dose-dependent effect
Activity (SMMC-7721 [11]): Dose-dependent effect
Activity (HepG2 [12]): inactive
Activity (HepG2 [13]): inactive
Activity (HepG2 [14]): inactive
Activity (HepG2 [15]): inactive
Activity (HepG2 [16]): inactive
Activity (HepG2 [17]): inactive
Activity (HepG2 [18]): inactive
Activity (HepG2 [19]): Active
Activity (HepG2 [20]): 65%
Activity (HepG2 [21]): 16.1%
Activity (HepG2 [22]): 0%
Activity (HepG2 [23]): 52452 U
Activity (HepG2 [24]): 18938 U
